Data published in ChEMBL document CHEMBL4715934, “Discovery of Imidazopyridines as Potent Inhibitors of Indoleamine 2,3-Dioxygenase 1 for Cancer Immunotherapy” (ACS Med Chem Lett, 2021).

Legend:
[1] = In vivo inhibition of IDO1 in mouse xenografted with human SKOV3 cells assessed as reduction in tumor kynurenine AUEC at 60 mg/kg, po qd for 5 days measured upto 24 hrs after dosing relative to vehicle treated control; format: functional; conditions: SK-OV-3, po, 120 h, time 5 day
Summary of the method: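 nu/nu nude mice carrying SKOV3 tumors grown 2 weeks; dosed QD for 5 days starting day 14. On day 18, tumor sampled at 2, 6 and 24 h for drug level and kynurenine. […] Kyn reduction measured at steady state after the 5th dose, taken as area under the Kyn concentration–time curve 0–24 h versus vehicle control.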

[2] = Metabolic stability in rat liver microsomes assessed as parent compound remaining at 0.5 uM after 10 mins; format: ADME, Microsome; conditions: read-out: Stabilty
Summary of the method: (§1)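 Parent compound at 0.5 μM incubated 10 min with 1 mg/mL human, mouse or rat liver microsomes; fraction of parent remaining reported; average of N = 2 unless noted.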

[3] = in vivo; conditions: mouse, tumor, po, 60 mg/kg
[4] = Induction of proliferation of human T eff cells by T cell/DC mixed lymphocyte reaction (MLR) assay
[5] = target: T1, Indoleamine 2,3-dioxygenase 1 (Homo sapiens, UniProt P14902); assay: Inhibition of IDO1 in recombinant IFN-gamma induced human HeLa cells incubated for 18 hrs by fluorescence microplate reader assay
T1 sequence (P14902 whole entry): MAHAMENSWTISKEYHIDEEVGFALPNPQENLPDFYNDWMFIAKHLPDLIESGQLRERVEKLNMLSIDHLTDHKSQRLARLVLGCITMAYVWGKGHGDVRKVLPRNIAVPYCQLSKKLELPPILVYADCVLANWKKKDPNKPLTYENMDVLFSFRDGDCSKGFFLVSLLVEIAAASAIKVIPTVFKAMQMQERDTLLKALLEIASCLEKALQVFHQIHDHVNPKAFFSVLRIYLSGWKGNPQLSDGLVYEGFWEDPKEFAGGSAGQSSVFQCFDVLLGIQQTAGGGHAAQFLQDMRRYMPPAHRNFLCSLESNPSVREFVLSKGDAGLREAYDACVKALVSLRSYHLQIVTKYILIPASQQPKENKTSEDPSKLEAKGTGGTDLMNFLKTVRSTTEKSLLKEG
Summary of the method: (§2)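 HeLa (human) or M109 (murine) cells induced with IFNγ to express IDO1, then cellular IDO1 activity measured; values are the average of N = 2 unless noted.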

[6] = Metabolic stability in human liver microsomes assessed as parent compound remaining at 0.5 uM after 10 mins; format: ADME, Microsome; conditions: read-out: Stabilty; summary of the method: as §1
[7] = Metabolic stability in mouse liver microsomes assessed as parent compound remaining at 0.5 uM after 10 mins; format: ADME, Microsome; conditions: read-out: Stabilty; summary of the method: as §1
[8] = target: Indoleamine 2,3-dioxygenase 1 (Mus musculus, UniProt P28776); assay: Inhibition of IDO1 in recombinant IFN-gamma induced mouse M109 cells incubated for 18 hrs by fluorescence microplate reader assay; format: cell-based; summary of the method: as §2
Indoleamine 2,3-dioxygenase 1 (Mus musculus, UniProt P28776), sequence (P28776 whole entry): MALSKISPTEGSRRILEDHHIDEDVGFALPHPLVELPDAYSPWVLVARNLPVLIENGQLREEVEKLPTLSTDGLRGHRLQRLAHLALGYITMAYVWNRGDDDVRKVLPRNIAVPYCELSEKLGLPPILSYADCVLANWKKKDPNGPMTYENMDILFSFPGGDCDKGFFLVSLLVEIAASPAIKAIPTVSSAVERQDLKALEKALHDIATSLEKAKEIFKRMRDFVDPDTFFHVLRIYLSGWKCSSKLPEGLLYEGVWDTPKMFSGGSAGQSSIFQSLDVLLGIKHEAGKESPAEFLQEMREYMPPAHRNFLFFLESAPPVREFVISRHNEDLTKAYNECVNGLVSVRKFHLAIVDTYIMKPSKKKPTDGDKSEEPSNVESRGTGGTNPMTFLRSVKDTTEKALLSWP

[9] = target: T1, Indoleamine 2,3-dioxygenase 1; assay: Inhibition of IDO1 in IFN-gamma/LPS induced human whole blood assessed as tryptophan/kynurenine level measured after 18 hrs by RapidFire mass spectrometry; format: tissue-based

SMILES | inhibition in vivo at 60 mg/kg [1] | remaining at 10 min, 0.5 µM [2] | AUC at 120 h [3] | EC50 [4] | IC50 [5] | remaining at 10 min, 0.5 µM [6] | remaining at 10 min, 0.5 µM [7] | IC50 [8] | IC50 [9]
C[C@@H](C(=O)Nc1ccc(Cl)cc1)[C@H]1CC[C@@H](c2ccnc3ccc(F)cc32)CC1 | 61% | 86% | 34.9 µM·h | 2 nM |  |  |  |  | 
CCC(c1nc2ccc(Cl)cc2[nH]1)[C@H]1CC[C@H](Oc2ccnc3ccccc23)CC1 (some centres undefined) |  | 80% |  |  | 7 nM | 84% | 82% | 52 nM | 36 nM
CCC(Nc1nnc(-c2ccc(OC)cc2)o1)[C@H]1CC[C@@H](c2ccnc3c(F)cc(F)cc32)CC1 (some centres undefined) |  | 52% |  |  | 3 nM | 54% | 8% | 36 nM | 14 nM
C[C@@H](c1ncc(-c2ccc(Cl)cc2)[nH]1)[C@H]1CC[C@@H](c2ccnc3ccc(F)cc32)CC1 |  | 3% |  |  | 11 nM | 58% | 59% | 80 nM | 
C[C@@H](c1nnc(-c2ccc(Cl)cc2)[nH]1)[C@H]1CC[C@@H](c2ccnc3ccc(F)cc32)CC1 |  | 82% |  |  | 20 nM | 88% | 69% | 286 nM | 
COc1ccc(-c2nnc(N[C@H](C)[C@H]3CC[C@@H](c4ccnc5ccc(F)cc54)CC3)o2)cc1 |  | 35% |  |  | 3 nM | 64% | 17% | 14 nM | 
CCC(c1nc2ccc(Cl)cc2[nH]1)[C@H]1CC[C@@H](c2ccnc3ccc(F)cc32)CC1 (some centres undefined) |  | 27% |  |  | 2 nM | 82% | 49% | 3 nM | 9 nM
CCC(c1nc2ncc(Cl)cc2[nH]1)[C@H]1CC[C@@H](c2ccnc3ccc(F)cc32)CC1 (some centres undefined) |  | 35% |  |  | 2 nM | 78% | 7% | 5 nM | 6 nM
CCC(Nc1nnc(-c2ccc(OC)cc2)o1)[C@H]1CC[C@@H](c2ccnc3ccc(F)cc32)CC1 (some centres undefined) |  | 45% |  |  | 6 nM | 66% | 31% | 31 nM | 16 nM
